Reference: ChEMBL document CHEMBL3244156, “Analgesic and tranquilizing activity of 5,8-disubstituted 1-tetralone Mannich bases” (1977)
Active and inactive are the calls of the source. The calls are words filed in the database; no cut-off is given here.

How the values were obtained:
Mus musculus [1] = assay: Neuroleptic activity in ip dosed mouse assessed as inhibition of amphetamine-induced mortality; type: functional
Summary of the method: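 Aggregated mice in groups of ten given amphetamine. Value is an ED50 estimate for blocking lethality, bracketed between a dose where <5/10 died and a dose where >5/10 died.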

Mus musculus [2] = assay: Analgesic activity in mouse at 100 mg/kg, ip after 2 hrs by hot plate assay; type: functional; conditions: route intraperitoneal
Summary of the method: (§1)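 Mice dropped into a glass cylinder on an aluminum plate held at 57 °C. Timed from foot contact to first hind-foot flick, with a 10-s limit. Observed 0.5 and 2 h after treatment. Value is % of mice failing to react within the limit. At least ten mice per dose.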

Mus musculus [3] = assay: Analgesic activity in mouse assessed as tail-flick latency period at 100 mg/kg, ip after 2 hrs by tail flick test; type: functional; conditions: route intraperitoneal
Rattus norvegicus [4] = assay: Neuroleptic activity in ip dosed rat assessed as drug required for blocking discriminated jump-out avoidance behavior in after 1 hr; type: functional
Summary of the method: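 Rats trained in discriminated jump-out avoidance and tested 1 h after dosing. Value is an estimated ED50 for blocking avoidance.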

Canis familiaris [5] = assay: Analgesic activity in dog assessed as rippling of skin at 10 mg/kg, po after 2 hrs by radiant heat assay; type: functional, Canis lupus familiaris
Summary of the method: (§2)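 Dogs held in a harness with a shaved mid-back patch placed under a concealed radiant heat source. Endpoint is the latency from heat onset to skin "rippling". Baseline latency measured in each dog, then retested at 0.5 and 2 h after dosing. Result expressed as % of control.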

Rattus norvegicus [6] = assay: Analgesic activity in rat assessed as median foot shock required to elicit flinch-jump at 32 mg/kg, ip after 2 hrs; type: functional; conditions: route intraperitoneal
Summary of the method: (§3)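 Series given just before and 0.5 and 2 h after ip dosing. Flinch, squeak and jump were scored. Value is the median shock (mA) that elicits a jump. At least five rats per dose.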

Rattus norvegicus [7] = assay: Analgesic activity in rat assessed as median foot shock required to elicit flinch-jump at 10 mg/kg, ip after 2 hrs; type: functional; conditions: route intraperitoneal; summary of the method: as §3
Rattus norvegicus [8] = assay: Analgesic activity in ip dosed rat assessed as median foot shock required to elicit flinch-jump in presence of naloxone; type: functional, organism-based
Rattus norvegicus [9] = species: Rattus norvegicus; assay: Induction of tolerance development in rat assessed as median foot shock required to elicit flinch-jump; type: functional, organism-based
Rattus norvegicus [10] = species: Rattus norvegicus; assay: Induction of cross-tolerance development in rat assessed as median foot shock required to elicit flinch-jump in presence of morphine; type: functional, organism-based
Mus musculus [11] = assay: Analgesic activity in mouse assessed as tail-flick latency period at 32 mg/kg, ip after 2 hrs by tail flick test; type: functional; conditions: route intraperitoneal
Mus musculus [12] = assay: Analgesic activity in mouse at 32 mg/kg, ip after 2 hrs by hot plate assay; type: functional; conditions: route intraperitoneal; summary of the method: as §1
Canis familiaris [13] = assay: Analgesic activity in dog assessed as rippling of skin at 5 mg/kg, ip after 2 hrs by radiant heat assay; type: functional, Canis lupus familiaris; conditions: route intraperitoneal; summary of the method: as §2
Rattus norvegicus [14] = assay: Analgesic activity in rat assessed as median foot shock required to elicit flinch-jump at 17.8 mg/kg, po after 2 hrs; type: functional
Canis familiaris [15] = assay: Analgesic activity in dog assessed as rippling of skin at 5 mg/kg, po after 2 hrs by radiant heat assay; type: functional, Canis lupus familiaris; summary of the method: as §2

| Structure (SMILES) | Activity (Mus musculus [2]) [%] | Activity (Mus musculus [3]) [%] | Activity (Rattus norvegicus [6]) [mA] | further results |
| --- | --- | --- | --- | --- |
| COc1ccc(Cl)c2c1CCC(CN1CCOCC1)C2=O.O=C(O)/C=C\C(=O)O (configuration not stated) | 0 | 20 | 2.2 | ED50 (Mus musculus [1]): 32 mg/kg; ED50 (Rattus norvegicus [4]): 0.32 mg/kg; Activity (Canis familiaris [5]): 140% |
| Cl.O=C1c2ccccc2CCC1CN1CCCC1 (configuration not stated) | 0 | 10 | 1.2 | ED50 (Mus musculus [1]): 32 mg/kg; ED50 (Rattus norvegicus [4]): > 10 mg/kg; Activity (Canis familiaris [5]): 100% |
| COc1ccc(Cl)c2c1CC(CN1CCOCC1)C2=O.Cl (configuration not stated) | 0 | 0 | 0.6 | – |
| CCOC1(c2ccccc2)CCN(CC2CCc3c(OC)ccc(Cl)c3C2=O)CC1.Cl (configuration not stated) | 0 | 0 | 1.2 | – |
| COc1ccc(Cl)c2c1CCC(CN1CCC(c3ccccc3)CC1)C2=O.Cl (configuration not stated) | 20 | 10 | >2.2 | Activity (Rattus norvegicus [7]): 2.2 mA |
| COc1cccc2c1CCC(CN1CCCCC1)C2=O.Cl (configuration not stated) | – | – | 0.8 | – |
| CCN(CC)CC1CCc2c(OC)ccc(Cl)c2C1=O.O=C(O)/C=C\C(=O)O (configuration not stated) | 20 | 0 | 0.6 | – |
| CCOC(=O)N1CCN(CC2CCc3c(OC)ccc(Cl)c3C2=O)CC1.O=C(O)/C=C\C(=O)O (configuration not stated) | 0 | 0 | 0.6 | – |
| COc1ccc(Cl)c2c1CC(CN(C)C)C2=O.Cl (configuration not stated) | 20 | 30 | 0.6 | – |
| COc1ccc(Cl)c2c1CCC(CN1CCCC1)C2=O.Cl (configuration not stated) | 30 | 0 | >2.2 | Activity (Rattus norvegicus [7]): 1.2 mA; ED50 (Mus musculus [1]): 10 mg/kg; Activity (Rattus norvegicus [8]): Active; Activity (Rattus norvegicus [9]): inactive; Activity (Rattus norvegicus [10]): inactive; ED50 (Rattus norvegicus [4]): > 178 mg/kg; Activity (Canis familiaris [5]): 160% |
| COc1ccc(Cl)c2c1CCC(C(C)N1CCCCC1)C2=O.Cl (configuration not stated) | 20 | 0 | 0.6 | – |
| COc1ccc(Cl)c2c1CCC(CN1CCCCCC1)C2=O.Cl (configuration not stated) | 0 | 0 | 1.2 | – |
| CCNCC1CCc2c(OC)ccc(Cl)c2C1=O.Cl (configuration not stated) | – | – | >2.2 | Activity (Rattus norvegicus [7]): 2.2 mA; Activity (Mus musculus [11]): 0%; Activity (Mus musculus [12]): 40% |
| COc1ccc(Cl)c2c1CCC(CN1CCCCC1)C2=O.Cl (configuration not stated) | 0 | 0 | >2.2 | Activity (Rattus norvegicus [7]): 2.2 mA; ED50 (Mus musculus [1]): 10 mg/kg; ED50 (Rattus norvegicus [4]): 32 mg/kg; Activity (Canis familiaris [5]): 110% |
| COc1ccc(OC)c2c1CCC(CN1CCCC1)C2=O.Cl (configuration not stated) | 0 | 0 | 1.2 | – |
| COc1cccc2c1CCC(CN(C)C)C2=O.Cl (configuration not stated) | 0 | 0 | 1.2 | – |
| COc1ccc(Cl)c2c1CC(CN1CCCC1)C2=O.Cl (configuration not stated) | 0 | 0 | 0.6 | – |
| COc1ccc(Cl)c2c1CCC(C)(CN1CCCCC1)C2=O.Cl (configuration not stated) | – | – | 0.6 | – |
| COc1ccc(Cl)c2c1CCC(C(c1ccccc1)N1CCCCC1)C2=O.Cl (configuration not stated) | 30 | 0 | 0.6 | – |
| COc1ccc(F)c2c1CCC(CN1CCOCC1)C2=O.Cl (configuration not stated) | 30 | 10 | 1.2 | – |
| COc1ccc(C)c2c1CCC(CN1CCOCC1)C2=O.Cl (configuration not stated) | 10 | 0 | 0.6 | – |
| Cl.O=C1c2ccccc2CCC1CN1CCCCC1 (configuration not stated) | 0 | 0 | 0.8 | ED50 (Mus musculus [1]): > 100 mg/kg; ED50 (Rattus norvegicus [4]): > 32 mg/kg |
| Cl.O=C1c2ccccc2CCC1CN1CCOCC1 (configuration not stated) | 10 | 20 | 0.6 | ED50 (Mus musculus [1]): 32 mg/kg; ED50 (Rattus norvegicus [4]): > 10 mg/kg; Activity (Canis familiaris [5]): 90% |
| CCc1c(C)[nH]c2c1C(=O)C(CN1CCOCC1)CC2 (configuration not stated) [MOLINDONE] | – | – | – | ED50 (Mus musculus [1]): 3.2 mg/kg; ED50 (Rattus norvegicus [4]): 3.2 mg/kg |
| C=CCNCC1CCc2c(OC)ccc(Cl)c2C1=O.Cl (configuration not stated) | – | – | >2.2 | Activity (Rattus norvegicus [7]): 2.2 mA; Activity (Mus musculus [11]): 0%; Activity (Mus musculus [12]): 0% |
| CCOc1ccc(Cl)c2c1CCC(CN1CCCC1)C2=O.Cl (configuration not stated) | 30 | 60 | 0.6 | – |
| CN1CCN(CC/C=C2/c3ccccc3Sc3ccc(S(=O)(=O)N(C)C)cc32)CC1 [THIOTHIXENE] | – | – | – | ED50 (Mus musculus [1]): 0.32 mg/kg; ED50 (Rattus norvegicus [4]): 3.2 mg/kg |
| COc1ccc(Cl)c2c1CC(CN1CCCCC1)C2=O.Cl (configuration not stated) | 0 | 0 | 0.6 | – |

| Structure (SMILES) | Activity (Mus musculus [2]) [%] | Activity (Mus musculus [3]) [%] | Activity (Rattus norvegicus [6]) [mA] | further results |
| --- | --- | --- | --- | --- |
| COc1ccc(F)c2c1CCC(CN1CCCC1)C2=O.Cl (configuration not stated) | 50 | 0 | 1.2 | – |
| COc1ccc(OC)c2c1CCC(CN(C)C)C2=O.Cl (configuration not stated) | 10 | 0 | 0.6 | – |
| COc1ccc(Cl)c2c1CCC(C(c1ccccc1)N1CCOCC1)C2=O.Cl (configuration not stated) | 0 | 0 | 0.6 | – |
| COc1cccc2c1CCC(CN1CCCC1)C2=O.Cl (configuration not stated) | 0 | 0 | 0.8 | – |
| COc1ccc(Cl)c2c1CCC(CN(C)C)C2=O.Cl (configuration not stated) | 0 | 10 | 2.2 | ED50 (Mus musculus [1]): 32 mg/kg; ED50 (Rattus norvegicus [4]): > 178 mg/kg; Activity (Canis familiaris [5]): 130% |
| CCOc1ccc(Cl)c2c1CCC(CN1CCOCC1)C2=O.Cl (configuration not stated) | 10 | 20 | 2.2 | – |
| COc1ccc(Cl)c2c1CCC(C(C)N1CCOCC1)C2=O.Cl (configuration not stated) | 0 | 0 | 0.6 | – |
| COc1ccc(Cl)c2c1CCC(CN1CCC(O)(c3ccccc3)CC1)C2=O.Cl (configuration not stated) | 60 | 0 | >2.2 | Activity (Rattus norvegicus [7]): 1.2 mA |
| CNCC1CCc2c(OC)ccc(Cl)c2C1=O.Cl (configuration not stated) | 10 | 0 | >2.2 | Activity (Rattus norvegicus [7]): 1.2 mA |
| COc1ccc(Cl)c2c1CCC(C)(CN1CCOCC1)C2=O.Cl (configuration not stated) | – | – | 0.6 | – |
| COc1ccc(Cl)c2c1C(C)CC(CN1CCOCC1)C2=O.Cl (configuration not stated) | 30 | 40 | 0.8 | – |
| CCOc1ccc(Cl)c2c1CCC(CN(C)C)C2=O.Cl (configuration not stated) | 0 | 0 | 0.6 | – |
| COc1ccc(OC)c2c1CCC(CN1CCOCC1)C2=O.Cl (configuration not stated) | 10 | 0 | 0.6 | – |
| CN(C)CC1CCc2ccccc2C1=O.Cl (configuration not stated) | 10 | 0 | 1.2 | ED50 (Mus musculus [1]): 32 mg/kg; ED50 (Rattus norvegicus [4]): > 10 mg/kg; Activity (Canis familiaris [5]): 70% |
| COc1ccc(C)c2c1CCC(CN(C)C)C2=O.Cl (configuration not stated) | – | – | 0.6 | – |
| CCOC(=O)C1(c2ccccc2)CCN(C)CC1 [MEPERIDINE] | 50 | 70 | 1.2 | Activity (Canis familiaris [13]): 150%; ED50 (Rattus norvegicus [4]): 10 mg/kg |
| COc1ccc(C)c2c1CCC(CN1CCCC1)C2=O.Cl (configuration not stated) | 12.5 | 50 | 2.2 | – |
| COc1ccc(F)c2c1CCC(CN(C)C)C2=O.Cl (configuration not stated) | 50 | 0 | 0.6 | – |
| CN(C)CCCN1c2ccccc2Sc2ccc(Cl)cc21 [CHLORPROMAZINE] | – | – | – | ED50 (Mus musculus [1]): 1 mg/kg; ED50 (Rattus norvegicus [4]): 3.2 mg/kg |
| COc1ccc(Cl)c2c1CCC(CNC1CCCCC1)C2=O.Cl (configuration not stated) | – | 0 | >2.2 | Activity (Rattus norvegicus [7]): 1.2 mA |
| CCC(=O)O[C@](Cc1ccccc1)(c1ccccc1)[C@H](C)CN(C)C [PROPOXYPHENE] | 30 | 70 | – | Activity (Rattus norvegicus [14]): 1.2%; Activity (Canis familiaris [15]): 100% |
| COc1ccc(C)c2c1CCC(CN1CCCCC1)C2=O.Cl (configuration not stated) | – | – | >2.2 | Activity (Rattus norvegicus [7]): 2.2 mA; Activity (Mus musculus [11]): 30%; Activity (Mus musculus [12]): 40% |
| COc1ccc(F)c2c1CCC(CN1CCCCC1)C2=O.Cl (configuration not stated) | – | – | 1.6 | Activity (Mus musculus [11]): 10%; Activity (Mus musculus [12]): 60% |
| CCOc1ccc(Cl)c2c1CCC(CN1CCCCC1)C2=O.Cl (configuration not stated) | 33 | 33 | 0.6 | – |
| COc1cccc2c1CCC(CN1CCOCC1)C2=O.Cl (configuration not stated) | – | – | 0.6 | – |
| COc1ccc(Cl)c2c1C(C)CC(CN1CCCCC1)C2=O.Cl (configuration not stated) | – | – | 1.2 | – |
| COc1ccc(OC)c2c1CCC(CN1CCCCC1)C2=O.Cl (configuration not stated) | 0 | 22 | 2.2 | – |
